Active and inactive are the calls of the source. No cut-off for these calls is given here.
How the values were obtained:
[1] = target: T1, Amine oxidase [flavin-containing] A (Rattus norvegicus, UniProt P21396); experiment: Inhibition of rat MAOA using 5-hydroxytryptamine as substrate pretreated for 1200 secs followed by substrate addition and measured after 3600 secs
T1 sequence (P21396 whole entry): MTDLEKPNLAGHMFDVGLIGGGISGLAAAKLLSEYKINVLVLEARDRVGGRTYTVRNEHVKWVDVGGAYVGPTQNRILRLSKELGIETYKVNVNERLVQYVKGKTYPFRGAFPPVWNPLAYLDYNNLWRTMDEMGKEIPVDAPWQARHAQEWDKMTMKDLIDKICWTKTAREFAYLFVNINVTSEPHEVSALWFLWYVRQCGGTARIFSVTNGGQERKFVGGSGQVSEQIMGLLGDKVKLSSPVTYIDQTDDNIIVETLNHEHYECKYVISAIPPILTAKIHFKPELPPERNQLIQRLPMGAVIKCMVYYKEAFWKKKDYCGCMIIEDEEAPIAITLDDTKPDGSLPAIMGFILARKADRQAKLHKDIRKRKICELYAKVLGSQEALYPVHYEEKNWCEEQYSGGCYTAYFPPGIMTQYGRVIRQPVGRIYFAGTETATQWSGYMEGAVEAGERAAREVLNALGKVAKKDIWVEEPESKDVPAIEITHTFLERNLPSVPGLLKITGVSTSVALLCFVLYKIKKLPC

[2] = target: T2, Amine oxidase [flavin-containing] B (Rattus norvegicus, UniProt P19643); experiment: Inhibition of rat MAOB using benzylamine as substrate pretreated for 1200 secs followed by substrate addition and measured after 3600 secs
T2 sequence (P19643 whole entry): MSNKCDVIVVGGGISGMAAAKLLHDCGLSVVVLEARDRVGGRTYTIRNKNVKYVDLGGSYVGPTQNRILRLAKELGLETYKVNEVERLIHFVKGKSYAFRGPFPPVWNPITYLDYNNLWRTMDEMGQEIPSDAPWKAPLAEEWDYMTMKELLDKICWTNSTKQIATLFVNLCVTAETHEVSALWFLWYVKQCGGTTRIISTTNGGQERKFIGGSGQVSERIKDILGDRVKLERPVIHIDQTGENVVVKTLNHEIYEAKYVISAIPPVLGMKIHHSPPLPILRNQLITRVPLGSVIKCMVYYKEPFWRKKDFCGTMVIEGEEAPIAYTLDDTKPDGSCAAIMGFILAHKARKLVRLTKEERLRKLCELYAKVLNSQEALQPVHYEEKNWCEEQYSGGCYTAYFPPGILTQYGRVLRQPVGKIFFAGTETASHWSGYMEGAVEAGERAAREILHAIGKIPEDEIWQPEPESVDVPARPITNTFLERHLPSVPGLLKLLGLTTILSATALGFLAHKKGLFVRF
Method in brief: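 Enzyme: liver mitochondrial MAO prepared by sucrose differential centrifugation and held in 100 mmol/L K-phosphate pH 7.9. Inhibitor pre-incubated with enzyme 1200 s at 37 °C, 5% CO2. Benzylamine was added (final 2 mmol/L; MAO final 0.15 mg/mL) and reacted 3600 s. Stopped with 10% perchloric acid. Benzaldehyde extracted into cyclohexane and read at A240. DMSO blank.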

Rattus norvegicus [3] = experiment: In-vivo inhibition of MAO in rat assessed as norepinephrine level in plasma at 20 mg/kg/day, po administered for 1 week measured post last dose by HPLC method (reference value: 200 +/- 13.2 ng/ml); type: functional
Rattus norvegicus [4] = experiment: In-vivo inhibition of MAO in rat assessed as 5-hydroxytryptamine level in plasma at 20 mg/kg/day, po administered for 1 week measured post last dose by HPLC method (reference value: 67.4 +/- 5.9 ng/ml); type: functional
Rattus norvegicus [5] = experiment: In-vivo inhibition of MAO in rat assessed as dopamine level in brain at 20 mg/kg/day, po administered for 1 week measured post last dose by HPLC method (reference value: 0.459 +/- 0.07 ng/mg); type: functional
Rattus norvegicus [6] = experiment: In-vivo inhibition of MAO in rat assessed as dopamine level in plasma at 20 mg/kg/day, po administered for 1 week measured post last dose by HPLC method (reference value: 121.3 +/- 10.1 ng/ml); type: functional
Rattus norvegicus [7] = experiment: In-vivo inhibition of MAOA in rat plasma at 20 mg/kg/day, po administered for 1 week measured post last dose; type: functional, organism-based
Rattus norvegicus [8] = experiment: In-vivo inhibition of MAO in rat assessed as norepinephrine level in brain at 20 mg/kg/day, po administered for 1 week measured post last dose by HPLC method (reference value: 1.438 +/- 0.054 ng/mg); type: functional
Rattus norvegicus [9] = experiment: In-vivo inhibition of MAOA in rat brain at 20 mg/kg/day, po administered for 1 week measured post last dose; type: functional, organism-based
Rattus norvegicus [10] = experiment: In-vivo inhibition of MAO in rat assessed as 5-hydroxytryptamine level in brain at 20 mg/kg/day, po administered for 1 week measured post last dose by HPLC method (reference value: 0.211 +/- 0.03 ng/mg); type: functional
[11] = Acute toxicity in po dosed rat; type: organism-based; details: in vivo
Rattus norvegicus [12] = experiment: In-vivo inhibition of MAOB in rat plasma at 20 mg/kg/day, po administered for 1 week measured post last dose; type: functional, organism-based
Rattus norvegicus [13] = experiment: In-vivo inhibition of MAOB in rat brain at 20 mg/kg/day, po administered for 1 week measured post last dose; type: functional, organism-based

With `O=C(NCCBr)c1ccc(Cl)cn1` the IC50 [1] was 790 µM and the IC50 [2] was 24.8 µM.
Compound `O=C(NCCO)c1ccc(Cl)cc1` has an Activity (Rattus norvegicus [3]) of 452.7 ng/mL, an Activity (Rattus norvegicus [4]) of 214.8 ng/mL and an Activity (Rattus norvegicus [5]) of 1.51 ng/mg. For the same compound, the Activity (Rattus norvegicus [6]) was 379.4 ng/mL, the inhibition (Rattus norvegicus [7]) was “Active” and the Activity (Rattus norvegicus [8]) was 3.73 ng/mg. For the same compound, the inhibition (Rattus norvegicus [9]) was “Active”, the Activity (Rattus norvegicus [10]) was 0.753 ng/mg and the LD50 [11] was 3090 mg/kg.
For `O=C(NCCO)c1ccc(Cl)cn1`, the Activity (Rattus norvegicus [3]) was 628.3 ng/mL, the inhibition (Rattus norvegicus [12]) was “Active” and the Activity (Rattus norvegicus [4]) was 116.4 ng/mL. For the same compound, the Activity (Rattus norvegicus [5]) was 0.768 ng/mg, the Activity (Rattus norvegicus [6]) was 211.6 ng/mL and the Activity (Rattus norvegicus [8]) was 4.99 ng/mg. The inhibition (Rattus norvegicus [13]) was “Active”, the Activity (Rattus norvegicus [10]) was 0.515 ng/mg and the LD50 [11] was 3060 mg/kg.
For `NCCNC(=O)c1ccc(Cl)cc1`, the Activity (Rattus norvegicus [3]) was 440.4 ng/mL, the Activity (Rattus norvegicus [4]) was 150.4 ng/mL and the Activity (Rattus norvegicus [5]) was 1.21 ng/mg. For the same compound, the Activity (Rattus norvegicus [6]) was 307.5 ng/mL, the inhibition (Rattus norvegicus [7]) was “Active” and the Activity (Rattus norvegicus [8]) was 3.13 ng/mg. The inhibition (Rattus norvegicus [9]) was “Active”, the Activity (Rattus norvegicus [10]) was 0.613 ng/mg and the LD50 [11] was 2810 mg/kg.
`NCCCNC(=O)c1ccc(Cl)cc1` showed an IC50 [1] of 24.5 µM and an IC50 [2] of 1610 µM.
Work on `O=C(NCCBr)c1ccc(Cl)cc1` yielded an IC50 [1] of 26.8 µM and an IC50 [2] of 895 µM.
`O=C(NCO)c1ccc(Cl)cc1` gave an Activity (Rattus norvegicus [3]) of 436.9 ng/mL, an Activity (Rattus norvegicus [4]) of 123.2 ng/mL and an Activity (Rattus norvegicus [5]) of 0.832 ng/mg. The Activity (Rattus norvegicus [6]) was 231.1 ng/mL, the inhibition (Rattus norvegicus [7]) was “Active” and the Activity (Rattus norvegicus [8]) was 2.64 ng/mg. The inhibition (Rattus norvegicus [9]) was “Active”, the IC50 [1] was 7.49 µM and the Activity (Rattus norvegicus [10]) was 0.545 ng/mg. For the same compound, the LD50 [11] was 3000 mg/kg and the IC50 [2] was 1440 µM.
For `NCCNC(=O)c1ccc(Cl)cn1` [LAZABEMIDE], the LD50 [11] was 1000 to 2000 mg/kg.
With `O=C(NCCN1CCOCC1)c1ccc(Cl)cc1` [MOCLOBEMIDE] the IC50 [2] was 783 µM.
In the case of `O=C(NCO)c1ccc(Cl)cn1`, the Activity (Rattus norvegicus [3]) is reported as 569.2 ng/mL, the inhibition (Rattus norvegicus [12]) is reported as “Active” and the Activity (Rattus norvegicus [4]) is reported as 100.6 ng/mL. The Activity (Rattus norvegicus [5]) was 0.667 ng/mg, the Activity (Rattus norvegicus [6]) was 201.3 ng/mL and the Activity (Rattus norvegicus [8]) was 4.12 ng/mg. For the same compound, the inhibition (Rattus norvegicus [13]) was “Active”, the Activity (Rattus norvegicus [10]) was 0.469 ng/mg and the LD50 [11] was 3000 mg/kg.
